Assay outcomes: PubChem BioAssay, Johns Hopkins Ion Channel Center
Sampled rows, rich in hits. Any-hit rate of the full collection: about 3.5%.
RGS4 act: RGS4 potentiators or activators, primary screen, cell-based, HEK293 M3R inducible RGS4, calcium flux | carbachol calcium flux Fluo4; active compounds read low | B-score at 10 µM | 310,000 compounds, 0.92% hits;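 active means B-score of the integrated calcium signal more than 4 SD below the library mean, with starting fluorescence not abnormally high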;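 further: negative B-score means reduced calcium response which marks RGS4 activation or potentiation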
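Assay system: HEK293 FlpIn-TREx cells, stable M3R, doxycycline-inducible RGS4 / Probe or stimulus: carbachol, ECmax concentration / Times: overnight RGS4 induction, 30 min dye load 37 °C, 20 min compound RT / Signal: kinetic calcium fluorescence imaging with Fluo4-AM dye, 2 µM / Measure: Agonist-evoked peak-minus-minimum fluorescence over baseline, integrated ratio, B score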
MrgX1 ag: agonists of human MrgX1 receptor, primary screen, HEK293 cells, Fluo-4 calcium flux; B-score at 10 µM; AID 588627, 2011; Fluo-4 calcium fluorescence, agonist mode; active compounds read high; 310,000 compounds, 0.44% hits;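 active means calcium response B-score plate-corrected fluorescence ratio at least 3 library SD, with starting fluorescence B-score inside 5 SD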
Target sequence (Q96LB2 whole entry, looked up): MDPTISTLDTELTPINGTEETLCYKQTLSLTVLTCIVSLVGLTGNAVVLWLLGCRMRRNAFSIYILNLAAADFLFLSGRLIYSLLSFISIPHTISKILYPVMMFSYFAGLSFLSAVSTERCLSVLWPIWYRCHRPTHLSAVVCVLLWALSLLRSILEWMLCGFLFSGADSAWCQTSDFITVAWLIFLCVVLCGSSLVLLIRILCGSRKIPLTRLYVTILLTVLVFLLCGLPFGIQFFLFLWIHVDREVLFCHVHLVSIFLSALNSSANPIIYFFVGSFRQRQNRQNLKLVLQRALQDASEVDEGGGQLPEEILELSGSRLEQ
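System: HEK293 cells stably expressing human MrgX1 receptor; Dosing: test compound in the initial addition of three; Schedule: overnight plating, then 30 min 37 °C plus 30 min room-temperature dye loading; Detection: kinetic calcium dye fluorescence, Fluo-4 NW; Controls: per-plate positive and negative controls for Z′ factor.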
MrgX1 allo act: positive allosteric modulators of MrgX1, primary screen, HEK293 cells, Fluo-4 calcium flux; AID 588675, 2011; B-score at 10 µM; Mas-related G-protein coupled receptor member X1 (Homo sapiens), Q96LB2; FDSS; active compounds read high; 310,000 compounds, 0.63% hits;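 active means plate-corrected calcium response at least 3 library SD above typical, normal starting fluorescence, not activating the receptor alone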;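 further: compound read alongside a low EC10 to EC30 dose of BAM8-22 agonist; peak minus trough fluorescence over baseline measured at the second addition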
MrgX1 antag: antagonists of human MrgX1 receptor, primary screen, HEK293 cells, Fluo-4 calcium flux; 310,000 compounds, 1.3% hits; Mas-related G-protein coupled receptor member X1 (Homo sapiens), Q96LB2; B-score at 10 µM; BAM8-22 antagonism; active compounds read low; AID 588676, 2011;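 active means calcium-response B-score plate-corrected more than 3 library SD below zero, starting fluorescence within 5 deviations, no agonist response on first addition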;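 further: peak minus trough fluorescence over baseline after final BAM8-22 challenge near maximal dose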
RGS4 inh: RGS4 inhibitors, primary screen, cell-based, HEK293 M3R inducible RGS4, calcium flux. 310,000 compounds, 0.45% hits. B-score at 10 µM. Regulator of G-protein signaling 4 (Homo sapiens), P49798. AID 463165, 2010. Fluo-4 calcium flux; active compounds read high; triggered by carbachol at its EC20;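 active means B-score, a plate-corrected calcium signal, over three deviations above library mean, with baseline fluorescence within five deviations of library mean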;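 further: RGS4 expression induced by doxycycline in cells with stable M3 receptor; B-score is computed from the integrated fluorescence ratio over baseline after carbachol; higher B-score means a larger calcium signal and so more RGS4 inhibition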
Target sequence (P49798 whole entry, looked up): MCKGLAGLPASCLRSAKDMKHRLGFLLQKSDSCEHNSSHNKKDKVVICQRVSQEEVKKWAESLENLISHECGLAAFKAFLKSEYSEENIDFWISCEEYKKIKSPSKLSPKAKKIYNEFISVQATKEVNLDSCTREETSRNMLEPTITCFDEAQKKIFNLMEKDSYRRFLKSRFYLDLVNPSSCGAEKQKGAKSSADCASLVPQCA
MrgX1 ant reconf: MrgX1 receptor antagonists, duplicate retest, confirmation, HEK293 cells, Fluo-4 calcium flux. shares compounds with MrgX1 antag. AID 602420, 2012. BAM8-22 calcium flux; active compounds read low. 2,300 compounds, 19% hits. remaining BAM8-22 calcium response % of control (active compounds read low), % at 10 µM;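 active means remaining agonist calcium response no higher than 100% minus 3 SD of agonist-only control wells, with starting fluorescence near control levels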;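 further: agonist BAM8-22 given at a near maximal EC90 to ECmax level; peak minus minimum fluorescence divided by baseline after agonist addition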
HEK293 Ca flux: nonspecific calcium signal in parental HEK293, confirmation, counter-screen for MrgX1 antagonist project, parental HEK293 cells, Fluo-4 calcium flux; fluorescence ratio F(max-min)/F0 at 10 µM; Fluo-4 calcium fluorescence, FDSS; AID 624111, 2012; shares compounds with MrgX1 antag; 4,000 compounds, 2% hits;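 active means duplicate-averaged calcium fluorescence ratio at least three times the standard deviation of buffer wells, a nonspecific response in parental cells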
HEK293 Ca counter: calcium response in parental HEK293 cells, primary screen, counter-screen for MrgX1 allosteric activator project, cell-based, Fluo-4 calcium flux, duplicate. shares compounds with MrgX1 antag. Fluo-4 fluorescence ratio; active compounds read high. fluorescence ratio F(max-min)/F0 at 10 µM. 4,000 compounds, 0.4% hits. AID 624114, 2012;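 active means calcium fluorescence ratio, averaged over duplicates, at least 3 SD of the buffer-well ratio, meaning a nonspecific response in receptor-free cells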;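 further: untransfected parental HEK293 lacking MrgX1 used as counterscreen for MrgX1 allosteric activators; fluorescence change taken during the second addition on a kinetic imager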
HEK293 Ca cntr2: calcium response in parental HEK293 cells, primary screen, counter-screen for MrgX1 agonist project, cell-based, Fluo-4 calcium flux, duplicate, agonist mode; fluorescence ratio F(max-min)/F0 at 10 µM; Fluo-4 calcium fluorescence (FDSS); active compounds read high; 4,000 compounds, 8.7% hits; shares compounds with MrgX1 antag; AID 624115, 2012;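 active means calcium fluorescence ratio at least three times the spread of buffer wells, meaning a non-specific response in parental cells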
* hit, by the source's call; i = inactive; · = not tested or not shown.

SMILES | RGS4 act | MrgX1 ag | MrgX1 allo act | MrgX1 antag | RGS4 inh | MrgX1 ant reconf | HEK293 Ca flux | HEK293 Ca counter | HEK293 Ca cntr2
COc1ccc(NS(=O)(=O)c2csc(C(=O)Nc3ccccc3)c2)cc1 | i | i | i | i | i | · | · | · | ·
CCOC(=O)[C@@H]1[C@H]2COc3cc(OC)ccc3[C@@H]2N2C(=O)N(c3ccc(OC)cc3)C(=O)[C@]12C | i | i | i | i | i | · | · | · | ·
Cc1ccc(C(=O)c2c[nH]c3c(F)cc(F)cc3c2=O)cc1 | i | i | i | -6.78* | i | i | i | i | i
Cc1cc(SCC(=O)OCC(=O)NCC2CCCO2)c(C)cc1Br (stereo unspecified) | i | i | i | i | i | · | · | · | ·
Cc1ccc(NC(=O)CCNS(=O)(=O)c2cc(Br)cnc2N)c(Cl)c1 | i | i | i | -5.51* | i | i | i | i | i
O=C(COc1cccc2ccccc12)Nc1cc(Cl)ccc1C(=O)O | i | i | i | -7.55* | i | 61.7%* | i | i | i
C[N+]1(CC(O)c2ccccc2)CCCCCC1 (stereo unspecified) | i | i | i | i | i | · | · | · | ·
CN1C(=S)SC2CS(=O)(=O)CC21C (stereo unspecified) | i | i | i | i | i | · | · | · | ·
CC1CCN(C(=O)c2cc(F)c(F)cc2Cl)CC1 | i | i | i | -5.18* | i | i | i | i | i
O=C(Cn1nnc(-c2ccccc2)n1)Nc1cccc(S(=O)(=O)N2CCOCC2)c1 | i | i | i | -4.78* | i | 69.9%* | i | i | i
Cc1cc(C(=O)COc2ccccc2C(N)=O)c(C)n1CC1CCCO1 (stereo unspecified) | i | i | i | -4.68* | i | 70.7%* | i | i | i
Cc1ccc(NS(=O)(=O)c2cccc(C(=O)N3CCCCCC3)c2)cc1 | i | i | i | -5.46* | i | i | i | i | i
COc1ccc(-n2nc3c(c2NC(=O)COc2cccc(OC)c2)CS(=O)(=O)C3)cc1 | i | i | i | -7.52* | i | i | i | i | i
CCOC(=O)c1ccc(N2C(=O)C(CC(=O)NC)N(CCc3ccc(OC)c(OC)c3)C2=S)cc1 (stereo unspecified) | i | i | i | i | i | · | · | · | ·
CCOC(=O)C[C@H]1c2cc(F)ccc2S(=O)(=O)N1C1CCCCC1 | i | i | i | -6.42* | i | i | i | i | i
CC(OC(=O)c1ccc(NC(=O)CC#N)cc1)C(=O)NC(=O)NC1CCCCC1 (stereo unspecified) | i | i | i | i | i | · | · | · | ·
Cc1cccc(-n2c(SCC(N)=O)nnc2-c2ccccn2)c1C | i | i | i | -8.27* | i | i | i | i | i
CCc1cc(=O)[nH]c(SCc2cccnc2)n1 | i | i | i | i | i | · | · | · | ·
C[C@@]12C(=O)Nc3cc(F)ccc3C(=O)N1[C@H]1c3ccccc3OC[C@@H]1[C@@H]2c1ccccc1 | · | i | i | -6.24* | · | 82.4%* | i | i | i
CC(/C=C1\SC(=S)N(C(C(=O)O)c2ccccc2)C1=O)=C\c1ccccc1 (stereo unspecified) | -7.36* | i | i | -14.3* | i | i | i | i | i
CN(Cc1ccccc1)C(=O)c1ccc(NC(=O)c2ccccc2)cc1 | i | i | i | -5.53* | i | i | i | i | i
CC1CCCN(C(=O)C2c3ccccc3C(=O)N3CCc4ccccc4C23)C1 (stereo unspecified) | i | i | i | -5.54* | i | i | i | i | i
COc1cc(/C=C/c2nc3ccccc3s2)cc(OC)c1O | i | i | i | -5.74* | i | i | i | i | i
O=C1COc2ccc3ccccc3c21 | i | i | i | i | i | · | · | · | ·
COCC(=O)N1CCN(c2nc3ccccc3o2)CC1 | i | i | i | -4.52* | i | i | i | i | i
SMILES | RGS4 act | MrgX1 ag | MrgX1 allo act | MrgX1 antag | RGS4 inh | MrgX1 ant reconf | HEK293 Ca flux | HEK293 Ca counter | HEK293 Ca cntr2
COc1cnc(-c2ccccn2)nc1Oc1ccccc1Cl | i | i | i | i | i | · | · | · | ·
COc1cc(Br)c(CC(=O)NC2CC2)cc1OC | i | i | i | i | i | · | · | · | ·
O=C(CCC(=O)Nc1cccnc1)Nc1cccnc1 | i | i | i | -4.84* | i | i | i | i | i
COc1ccc2c(c1)CC(C(=O)Nc1ccc(Cl)cc1)/C(=N/O)O2 (stereo unspecified) | i | i | i | i | i | · | · | · | ·
O=C(Nc1ccon1)c1csc2c1CCCC2 | i | i | i | i | i | · | · | · | ·
CCOC(=O)c1sc(-c2ccc(C(F)(F)F)cc2)nc1O | i | i | i | -5.74* | i | 59.3%* | i | i | i
COc1ccc(NC(=O)c2c3c(nc4ccccc24)CCC3)cc1S(=O)(=O)N1CCOCC1 | i | i | i | i | i | · | · | · | ·
N/C(=N\N=C\c1cccs1)SC1CC(=O)N(c2ccc(Br)cc2)C1=O (stereo unspecified) | i | i | i | i | i | · | · | · | ·
